Measurements: ChEMBL document CHEMBL1800016, “Novel thiazolidinedione derivatives with anti-obesity effects: dual action as PTP1B inhibitors and PPAR-γ activators” (Bioorg Med Chem Lett, 2010)
pEC50, pIC50: −log10 of the molar value. Active and inactive are the calls of the source. The calls are words filed in the database; no cut-off is given here.

Experiments:
[1] = target: T1, Tyrosine-protein phosphatase 1 (Saccharomyces cerevisiae S288c, UniProt P25044); test: Inhibition of yeast PTP1 expressed in Escherichia coli assessed as p-nitrophenol release from pNPP substrate preincubated for 10 mins
T1 sequence (P25044 whole entry): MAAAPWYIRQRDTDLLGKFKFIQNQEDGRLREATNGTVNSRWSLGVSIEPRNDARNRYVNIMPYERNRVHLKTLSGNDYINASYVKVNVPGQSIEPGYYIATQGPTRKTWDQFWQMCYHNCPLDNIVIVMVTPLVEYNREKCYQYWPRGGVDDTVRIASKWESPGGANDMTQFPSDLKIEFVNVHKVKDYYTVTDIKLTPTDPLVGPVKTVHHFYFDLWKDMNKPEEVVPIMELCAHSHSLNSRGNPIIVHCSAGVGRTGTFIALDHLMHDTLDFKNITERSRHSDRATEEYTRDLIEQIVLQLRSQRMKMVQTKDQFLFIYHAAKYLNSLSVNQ
Outline: (§1)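 IC50 values against the PTP panel, with enzymes prepared as described in the supplementary material. Values are means ± SD of two or more experiments.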

[2] = target: T2, Peroxisome proliferator-activated receptor gamma (Homo sapiens, UniProt P37231); test: Agonist activity at PPARgamma expressed in HepG2 cells co-expressing PPRE assessed as transcriptional activation after 24 hrs by luciferase reporter gene assay; assay type: functional, cell-based
T2 sequence (P37231 whole entry): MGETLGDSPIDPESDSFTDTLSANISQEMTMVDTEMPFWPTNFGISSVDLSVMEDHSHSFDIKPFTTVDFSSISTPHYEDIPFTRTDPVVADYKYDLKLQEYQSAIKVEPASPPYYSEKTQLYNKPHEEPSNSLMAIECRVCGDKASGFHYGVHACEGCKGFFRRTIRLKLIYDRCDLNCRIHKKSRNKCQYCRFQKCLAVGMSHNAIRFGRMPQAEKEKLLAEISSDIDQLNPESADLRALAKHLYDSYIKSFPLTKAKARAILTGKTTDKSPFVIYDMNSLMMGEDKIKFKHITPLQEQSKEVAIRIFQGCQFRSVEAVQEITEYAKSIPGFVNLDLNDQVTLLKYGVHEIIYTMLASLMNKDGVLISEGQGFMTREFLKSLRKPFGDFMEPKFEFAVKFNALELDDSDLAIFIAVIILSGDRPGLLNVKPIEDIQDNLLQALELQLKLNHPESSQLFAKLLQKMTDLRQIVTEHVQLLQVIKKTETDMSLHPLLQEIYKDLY
Outline: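 HepG2 cells were transfected with a PPRE-driven luciferase reporter plus CMV-βGal. The basic luciferase reporter without a PPRE site served as the negative control. Compounds were added 6 h after transfection. Cells were lysed 24 h later. Luciferase activity was read on a luminometer and normalized to β-galactosidase for transfection efficiency. Two independent experiments; error as SEM.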

[3] = test system: Mus musculus; test: Antiobesity activity in high fat diet-fed diabetic C57BL/6J Jms Slc mouse model assessed as reduction in body weight at 2.6 mg/day administered with food for 4 weeks; assay type: functional
Outline: (§2)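 DIO male C57BL/6J Jms Slc mice were fed a 45%-fat HFD for 8 wk, then HFD with 0.1% w/w compound in feed (about 2.6 mg/day/mouse) for 4 wk. A 10%-fat LFD lean group ran throughout. Measures were weight gain, feed efficiency (weight gain/kcal ×100), and epididymal and retroperitoneal fat pad weights. n = 8/group; mean ± SEM; one-way ANOVA.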

[4] = test system: Mus musculus; test: Antiobesity activity in high fat diet-fed diabetic C57BL/6J Jms Slc mouse model assessed as decrease in epididymal fat at 2.6 mg/day administered with food for 4 weeks; assay type: functional; outline: as §2
[5] = test system: Mus musculus; test: Antiobesity activity in high fat diet-fed diabetic C57BL/6J Jms Slc mouse model assessed as decrease in retroperitoneal fat at 2.6 mg/day administered with food for 4 weeks; assay type: functional; outline: as §2
[6] = test system: Mus musculus; test: Toxicity in high fat diet-fed diabetic C57BL/6J Jms Slc mouse model assessed as change in weight of liver at 2.6 mg/day administered with food for 4 weeks; assay type: organism-based; conditions: in vivo, po, 672 h
Outline: (§3)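 At the end of the 4 wk in-feed dosing (about 2.6 mg/day/mouse in HFD), liver, kidney and lung weights were compared across the lean LFD, HFD control and treated groups.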

[7] = test system: Mus musculus; test: Toxicity in high fat diet-fed diabetic C57BL/6J Jms Slc mouse model assessed as change in weight of kidney at 2.6 mg/day administered with food for 4 weeks; assay type: organism-based; conditions: in vivo, po, 672 h; outline: as §3
[8] = test system: Mus musculus; test: Antiobesity activity in high fat diet-fed diabetic C57BL/6J Jms Slc mouse model assessed as decrease in total cholesterol level in serum at 2.6 mg/day administered with food for 4 weeks; assay type: functional
Outline: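 DIO mice were fed HFD for 8 wk, then HFD containing 0.1% w/w compound (about 2.6 mg/day/mouse) for 4 wk. At the end of feeding, mice were deprived of food overnight. Serum total cholesterol, triglyceride and NEFA were then measured. Values are mean ± SEM.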

[9] = Selectivity ratio of IC50 for yeast PTP1 to IC50 for PTP1B
[10] = target: T3, Tyrosine-protein phosphatase non-receptor type 1 (Homo sapiens) (UniProt P18031); test: Mixed type inhibition of PTP1B expressed in Escherichia coli
T3 sequence (whole entry): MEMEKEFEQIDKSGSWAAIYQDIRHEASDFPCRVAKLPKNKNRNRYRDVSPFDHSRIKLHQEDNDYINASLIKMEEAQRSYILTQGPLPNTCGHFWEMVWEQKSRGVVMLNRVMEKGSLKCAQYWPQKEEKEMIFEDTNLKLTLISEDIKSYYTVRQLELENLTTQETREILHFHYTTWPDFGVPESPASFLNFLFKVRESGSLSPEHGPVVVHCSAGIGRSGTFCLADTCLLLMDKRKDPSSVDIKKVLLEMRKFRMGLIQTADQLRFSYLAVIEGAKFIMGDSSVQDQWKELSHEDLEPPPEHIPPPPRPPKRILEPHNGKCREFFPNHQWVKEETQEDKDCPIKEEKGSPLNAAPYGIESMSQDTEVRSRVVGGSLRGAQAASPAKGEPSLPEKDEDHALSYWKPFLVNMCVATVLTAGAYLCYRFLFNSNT

[11] = test system: Mus musculus; test: Antidiabetic activity in high fat diet-fed diabetic C57BL/6J Jms Slc mouse model assessed as normalization of fasting blood glucose level measured after 6 hrs of fasting at 2.6 mg/day administered with food for 4 weeks measured 90 mins after last dose by glucose tolerance test; assay type: functional, organism-based
Outline: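 Mice were male C57BL/6J Jms Slc, 5 wk old after 1 wk acclimatization. They were fed a 45%-fat HFD for 8 wk, then HFD with compound mixed in (1.0 g/kg diet, about 2.6 mg/day/mouse, 78 mg/day/kg) for 4 wk. Each mouse was fasted 6 h from the start of the light cycle and fasting glucose was measured. Glucose 1.0 g/kg was then given i.p., with readings at 60 and 90 min.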

[12] = Selectivity ratio of IC50 for TC-PTP to IC50 for PTP1B
[13] = Selectivity ratio of IC50 for membrane proximal catalytic domain of LAR-D1 to IC50 for PTP1B
[14] = target: T4, Tyrosine-protein phosphatase non-receptor type 1 (Homo sapiens, UniProt P18031); test: Inhibition of PTP1B expressed in Escherichia coli assessed as p-nitrophenol release from pNPP substrate preincubated for 10 mins; outline: as §1
T4 sequence (P18031 whole entry): T3 sequence (whole entry)

[15] = Inhibition of YOP assessed as p-nitrophenol release from pNPP substrate preincubated for 10 mins; outline: as §1

- pIC50 [1]: 4.92
- pEC50 [2]: 6.47
- Ratio IC50 [9]: > 10
- inhibition [10]: Active
- Ratio IC50 [12]: > 10
- Ratio IC50 [13]: > 10
- pIC50 [14]: 5.89
- pIC50 [15]: 5.41
SMILES: Cc1ccc(S(=O)(=O)Oc2cc(OCc3ccc(C(F)(F)F)cc3)c(/C=C3\SC(=O)NC3=O)cc2Br)cc1
- Activity [3]: 2 g
- Activity [4]: 1.29 g
- Activity [5]: 0.43 g
- Activity [6]: Non-toxic
- Activity [7]: Non-toxic
- Activity [8]: 124 mg/dL
- Activity [11]: inactive
